Laboratory results from ChEMBL document CHEMBL3232989, “First identification of boronic species as novel potential inhibitors of the Staphylococcus aureus NorA efflux pump” (J Med Chem, 2014).
Converted amounts (≈) assume the structure as drawn.

Tests used:
[1] = molecular target: T1, Quinolone resistance protein NorA (Staphylococcus aureus) (UniProt P0A0J7); assay: Inhibition of NorA in fluoroquinolone-resistant Staphylococcus aureus 1199B assessed as potentiation of 4 ug/ml of ciprofloxacin MIC at 100 ug/ml after 24 hrs by microdilution method
T1 sequence (whole entry): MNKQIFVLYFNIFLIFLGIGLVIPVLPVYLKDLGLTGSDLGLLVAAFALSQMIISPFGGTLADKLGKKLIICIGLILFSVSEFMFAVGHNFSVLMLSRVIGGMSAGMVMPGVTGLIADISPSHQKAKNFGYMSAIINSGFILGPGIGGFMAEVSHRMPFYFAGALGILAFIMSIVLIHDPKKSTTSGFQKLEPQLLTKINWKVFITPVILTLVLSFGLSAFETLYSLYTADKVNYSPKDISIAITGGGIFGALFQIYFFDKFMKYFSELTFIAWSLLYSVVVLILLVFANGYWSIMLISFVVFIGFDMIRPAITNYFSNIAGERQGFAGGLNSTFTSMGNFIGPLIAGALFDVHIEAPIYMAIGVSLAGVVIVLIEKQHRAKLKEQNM
Summary of the method: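 Combination with ciprofloxacin 4 μg/mL (MIC/4) against SA-1199B in MH broth microdilution, 10^6 CFU/mL, 24 h at 37 °C, read at 620 nm and visually. Compounds are first screened at 100 μg/mL; actives are 2-fold serially diluted. MMC4 is the lowest inhibitor concentration giving antibacterial activity with subinhibitory ciprofloxacin. Duplicates.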

Staphylococcus aureus [2] = assay: Toxicity in fluoroquinolone-resistant Staphylococcus aureus 1199B expressing NorA after 24 hrs by microdilution method; format: organism-based; conditions: in vitro
Summary of the method: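 Broth microdilution in Mueller–Hinton broth, 10^6 CFU/mL per well from an 18 h 37 °C culture. Compounds come from 10 mg/mL DMSO stocks as 2-fold serial dilutions, top 128 mg/L. Plates run 24 h at 37 °C and are read at 620 nm and visually. MIC is the lowest concentration with complete growth inhibition. Duplicates; 2-fold variance accepted.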

Staphylococcus aureus [3] = assay: Toxicity in Staphylococcus aureus ATCC 25923 after 24 hrs by microdilution method; format: organism-based
Summary of the method: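 Mueller–Hinton broth microdilution; inoculum from frozen culture grown 18 h at 37 °C, 10^6 CFU/mL per well. Compounds (10 mg/mL DMSO stock) in 2-fold serial dilutions, highest 128 mg/L, first screened at 100 μg/mL. MIC = complete growth inhibition after 24 h at 37 °C, read at 620 nm and visually; duplicate; ampicillin control.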

Staphylococcus aureus [4] = assay: Toxicity in fluoroquinolone-resistant Staphylococcus aureus 1199B expressing NorA at 100 ug/ml after 24 hrs by microdilution method; format: organism-based
Summary of the method: (§1)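 Single-point screen at 100 μg/mL of compound alone in MH broth microdilution, 10^6 CFU/mL, 24 h at 37 °C. Growth is read at 620 nm and visually, giving percent growth inhibition. Compounds inhibiting more than 90% then go to MIC determination. Duplicates.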

Staphylococcus aureus [5] = assay: Toxicity in Staphylococcus aureus ATCC 25923 at 100 ug/ml after 24 hrs by microdilution method; format: organism-based; summary of the method: as §1

| SMILES | Activity [1] [µg/mL] | MIC (Staphylococcus aureus [2]) | MIC (Staphylococcus aureus [3]) | growth inhibition (GI) (Staphylococcus aureus [4]) [%] | growth inhibition (GI) (Staphylococcus aureus [5]) [%] |
| --- | --- | --- | --- | --- | --- |
| O=C(O)c1ccc2ccccc2c1 [BETA-NAPHTOIC ACID] | > 128 | > 128 µg/mL | >= 64 ug ml-1 | – | – |
| CC(C)(O)C(C)(C)OB(OC(C)(C)C(C)(C)O)c1cncc(Cl)c1 | > 128 | 128 µg/mL (≈ 358 µM) | >= 64 ug ml-1 | – | – |
| Oc1cnc2ccccc2c1 | > 128 | > 128 µg/mL | >= 64 ug ml-1 | – | – |
| Oc1cccnc1 | > 128 | > 128 µg/mL | >= 64 ug ml-1 | – | – |
| Oc1ccc(Cl)nc1 | > 128 | > 128 µg/mL | >= 64 ug ml-1 | – | – |
| O=C(O)c1cnc2ccccc2c1 | 32 | > 128 µg/mL | >= 64 ug ml-1 | – | – |
| O=C(O)c1cccnc1 [NIACIN] | > 128 | > 128 µg/mL | >= 64 ug ml-1 | – | – |
| O=Cc1ccccc1Cl | > 128 | > 128 µg/mL | >= 64 ug ml-1 | – | – |
| O=C(O)c1ccc(Br)nc1 | > 128 | > 128 µg/mL | >= 64 ug ml-1 | – | – |
| O=Cc1cccnc1 [NICOTINALDEHYDE] | > 128 | > 128 µg/mL | >= 64 ug ml-1 | – | – |
| O=C(O)c1ccc(Cl)nc1 [6-CHLORONICOTINIC ACID] | > 128 | > 128 µg/mL | >= 64 ug ml-1 | – | – |
| O=Cc1cnc2ccccc2c1 | > 128 | > 128 µg/mL | >= 64 ug ml-1 | – | – |
| Oc1ccccc1 [PHENOL] | > 128 | > 128 µg/mL | >= 64 ug ml-1 | – | – |
| Cc1cc(O)cnc1Cl | > 128 | > 128 µg/mL | >= 64 ug ml-1 | – | – |
| O=C(O)c1ccccc1 [BENZOIC ACID] | > 128 | > 128 µg/mL | >= 64 ug ml-1 | – | – |
| OB(O)c1cncc(Oc2cccnc2)c1 | 16 | > 128 µg/mL | >= 64 ug ml-1 | – | – |
| Oc1ccccc1Cl [2-CHLOROPHENOL] | 128 | > 128 µg/mL | >= 64 ug ml-1 | – | – |
| OCc1ccc(OCc2ccccc2)nc1 | > 34 | >= 128 ug ml-1 | – | – | – |
| CC(C)Nc1ccc(B(O)O)cc1 | 64 | – | >= 64 ug ml-1 | < 90 | < 90 |
| CC(C)(O)C(C)(C)OB(OC(C)(C)C(C)(C)O)c1ccncc1C#N | > 128 | – | >= 64 ug ml-1 | < 90 | < 90 |
| CC(C)(C)OC(=O)Nc1ncc(B2OC(C)(C)C(C)(C)O2)s1 | > 128 | – | >= 64 ug ml-1 | < 90 | < 90 |
| CC1(C)OB(c2cncs2)OC1(C)C | > 128 | – | >= 64 ug ml-1 | < 90 | < 90 |
| CC(=O)n1nc(C)c2cc(B3OC(C)(C)C(C)(C)O3)ccc21 | 128 | – | >= 64 ug ml-1 | < 90 | < 90 |
| O[B-](O)(O)c1cccnc1.[Na+] | 128 | – | >= 64 ug ml-1 | < 90 | < 90 |

| SMILES | Activity [1] [µg/mL] | MIC (Staphylococcus aureus [2]) | MIC (Staphylococcus aureus [3]) | growth inhibition (GI) (Staphylococcus aureus [4]) [%] | growth inhibition (GI) (Staphylococcus aureus [5]) [%] |
| --- | --- | --- | --- | --- | --- |
| COc1cccc(B(O)O)c1OC | > 128 | – | >= 64 ug ml-1 | < 90 | < 90 |
| Cc1cccc(C)c1B(O)O | > 128 | – | >= 64 ug ml-1 | < 90 | < 90 |
| CCOC(=O)c1ccccc1B(O)O | > 128 | – | >= 64 ug ml-1 | < 90 | < 90 |
| OB(O)c1ccccc1 [PHENYLBORONIC ACID] | 32 | – | >= 64 ug ml-1 | < 90 | < 90 |
| OB(O)c1cccnc1OCc1ccccc1 | 32 | – | >= 64 ug ml-1 | < 90 | < 90 |
| CC(C)(O)C(C)(C)OB(OC(C)(C)C(C)(C)O)c1cccnc1C#N | > 128 | – | >= 64 ug ml-1 | < 90 | < 90 |
| O=C(O)c1ccc(B(O)O)cc1 | > 128 | – | >= 64 ug ml-1 | < 90 | < 90 |
| COc1ncccc1B(O)O | 16 | – | >= 64 ug ml-1 | < 90 | < 90 |
| OB(O)c1ccc2[nH]ncc2c1 | 32 | – | >= 64 ug ml-1 | < 90 | < 90 |
| OB(O)c1ccccc1-c1ccccc1 | > 128 | – | >= 64 ug ml-1 | < 90 | < 90 |
| N#Cc1c(B(O)O)ccnc1Cl | > 128 | – | >= 64 ug ml-1 | < 90 | < 90 |
| CSc1ncccc1B(OC(C)(C)C(C)(C)O)OC(C)(C)C(C)(C)O | > 128 | – | >= 64 ug ml-1 | < 90 | < 90 |
| CCOC(=O)Nc1ncc(B2OC(C)(C)C(C)(C)O2)s1 | > 128 | – | >= 64 ug ml-1 | < 90 | < 90 |
| COc1nccc(B(OC(C)(C)C(C)(C)O)OC(C)(C)C(C)(C)O)c1Cl | 32 | – | >= 64 ug ml-1 | < 90 | < 90 |
| COc1ccc(B(O)O)cc1 | 64 | > 128 µg/mL | – | – | – |
| CC(C)[Si](Oc1ncc(B2OC(C)(C)C(C)(C)O2)o1)(C(C)C)C(C)C | > 128 | – | >= 64 ug ml-1 | < 90 | < 90 |
| Cc1c[nH]nc1B(O)O | 64 | – | >= 64 ug ml-1 | < 90 | < 90 |
| OB(O)c1ccnc(Cl)c1Cl | 32 | – | >= 64 ug ml-1 | < 90 | < 90 |
| OB(O)c1cc(Cl)ncc1Cl | 64 | – | >= 64 ug ml-1 | < 90 | < 90 |
| CC(C)(C)OC(=O)n1cccc1B(O)O | > 128 | – | >= 64 ug ml-1 | < 90 | < 90 |
| OB(O)c1cccnc1Cl | > 128 | – | >= 64 ug ml-1 | < 90 | < 90 |
| OB(O)c1ccnc(F)c1Cl | 16 | – | >= 64 ug ml-1 | < 90 | < 90 |
| CC(C)(O)C(C)(C)OB(OC(C)(C)C(C)(C)O)c1ccncc1 | > 128 | – | >= 64 ug ml-1 | < 90 | < 90 |
